Like-named read-outs stand apart in the source and are kept apart here.
Legend:
[1] = pH stability in buffer solutions; assay type: physicochemical; details: 60 min
Summary of the method: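 A DMSO stock (0.25 µmol/mL) was diluted 50 µL into 950 µL of 20 mM buffer: phosphate pH 7.4, boric acid-KCl-NaOH pH 9.4, or sodium acetate-KCl-HCl pH 5.0. Samples were held 1 h at 37 °C, and unchanged compound was measured by reversed-phase HPLC (CH3CN/H2O + 0.1% TFA).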

human mGlu2 = human mGlu2 (Homo sapiens, UniProt Q14416); assay: thallium flux GIRK functional assay, human mGlu2; assay type: cell-based
LogP, shake flask method = assay type: physicochemical; details: n-octanol/water
Summary of the method: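 Test compound (50 µL of 20 µM DMSO stock) was mixed with mutually pre-saturated n-octanol and water (475 µL each), vortexed 1 min and shaken overnight at 37 °C. Each phase was quantified by LC-MS/MS, and LogP was taken as log of the octanol/water amount ratio. Run in triplicate.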

human mGlu3 = human mGlu3 (Homo sapiens, UniProt Q14832); assay: thallium flux GIRK functional assay, human mGlu3; assay type: cell-based; details: for selectivity for mGlu2 over mGlu3: thallium flux GIRK assays
Summary of the method: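 HEK cells stably co-expressing GIRK and human mGlu3 (puromycin-selected polyclonal line) were plated overnight and loaded with FluoZin2-AM (330 nM final) for 1 h at RT. Compound (0.3% DMSO final) was preincubated ~1 h at RT, then thallium buffer with a full glutamate concentration-response was added. The 5–15 s fluorescence slope, normalised to vehicle and maximal agonist, was fitted to a four-parameter logistic equation.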

[2] = liver microsomal stability; assay type: in vitro ADME; details: Sprague-Dawley, rat, liver microsomes
Summary of the method: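 Sprague-Dawley rat liver microsomes in PBS with compound (0.5 µL of 2 mM DMSO stock) were preincubated 5 min at 37 °C. NADPH (10 mM stock) was added, then 60 min at 37 °C. Quenched with ice-cold CH3CN, centrifuged, quantified by LC-MS/MS as % peak area 60 vs 0 min. At least triplicate; verapamil positive control.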

[3] = PET imaging in normal rat brain; assay type: in vivo, Sprague-Dawley rats; details: unlabeled QCA 1 mg/kg, self-blocking
major CNS targets = assay: GPCRome assays; assay type: cell-based; details: NIH PDSP
other mGlu receptors = assay: activity towards other mGlu receptors; details: test concentration of 30 µM
[4] = cited from earlier work
[5] = rat
[6] = mice
mGlu2 [7] = biological target: mGlu2 (Rattus norvegicus, UniProt P31421); assay: in vitro autoradiography on rat brain sections; assay type: binding
mGlu2 [8] = details: cited from earlier work

Sequence of human mGlu3 (Q14832 23-879): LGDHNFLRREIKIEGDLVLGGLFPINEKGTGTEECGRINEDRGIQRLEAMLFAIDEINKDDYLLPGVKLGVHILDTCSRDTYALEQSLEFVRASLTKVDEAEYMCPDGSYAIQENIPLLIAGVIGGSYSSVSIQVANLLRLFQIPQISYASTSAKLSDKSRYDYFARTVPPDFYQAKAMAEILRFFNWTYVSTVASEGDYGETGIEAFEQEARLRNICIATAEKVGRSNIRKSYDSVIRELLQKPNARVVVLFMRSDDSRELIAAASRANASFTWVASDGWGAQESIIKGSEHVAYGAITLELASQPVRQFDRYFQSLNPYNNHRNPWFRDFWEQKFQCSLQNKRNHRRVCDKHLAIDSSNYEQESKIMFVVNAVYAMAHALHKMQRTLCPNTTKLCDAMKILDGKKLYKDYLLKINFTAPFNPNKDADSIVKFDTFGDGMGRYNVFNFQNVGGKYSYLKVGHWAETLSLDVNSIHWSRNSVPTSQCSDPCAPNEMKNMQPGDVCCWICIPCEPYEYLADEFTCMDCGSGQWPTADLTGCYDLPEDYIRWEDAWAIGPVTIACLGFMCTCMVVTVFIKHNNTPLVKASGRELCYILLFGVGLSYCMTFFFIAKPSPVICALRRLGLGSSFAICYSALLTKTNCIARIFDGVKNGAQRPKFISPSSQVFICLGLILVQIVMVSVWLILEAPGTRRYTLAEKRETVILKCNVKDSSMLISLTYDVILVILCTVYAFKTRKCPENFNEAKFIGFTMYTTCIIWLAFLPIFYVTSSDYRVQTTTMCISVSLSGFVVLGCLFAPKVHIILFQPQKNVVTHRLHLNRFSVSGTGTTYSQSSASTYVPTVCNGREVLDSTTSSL
Sequence of human mGlu2 (Q14416 19-872): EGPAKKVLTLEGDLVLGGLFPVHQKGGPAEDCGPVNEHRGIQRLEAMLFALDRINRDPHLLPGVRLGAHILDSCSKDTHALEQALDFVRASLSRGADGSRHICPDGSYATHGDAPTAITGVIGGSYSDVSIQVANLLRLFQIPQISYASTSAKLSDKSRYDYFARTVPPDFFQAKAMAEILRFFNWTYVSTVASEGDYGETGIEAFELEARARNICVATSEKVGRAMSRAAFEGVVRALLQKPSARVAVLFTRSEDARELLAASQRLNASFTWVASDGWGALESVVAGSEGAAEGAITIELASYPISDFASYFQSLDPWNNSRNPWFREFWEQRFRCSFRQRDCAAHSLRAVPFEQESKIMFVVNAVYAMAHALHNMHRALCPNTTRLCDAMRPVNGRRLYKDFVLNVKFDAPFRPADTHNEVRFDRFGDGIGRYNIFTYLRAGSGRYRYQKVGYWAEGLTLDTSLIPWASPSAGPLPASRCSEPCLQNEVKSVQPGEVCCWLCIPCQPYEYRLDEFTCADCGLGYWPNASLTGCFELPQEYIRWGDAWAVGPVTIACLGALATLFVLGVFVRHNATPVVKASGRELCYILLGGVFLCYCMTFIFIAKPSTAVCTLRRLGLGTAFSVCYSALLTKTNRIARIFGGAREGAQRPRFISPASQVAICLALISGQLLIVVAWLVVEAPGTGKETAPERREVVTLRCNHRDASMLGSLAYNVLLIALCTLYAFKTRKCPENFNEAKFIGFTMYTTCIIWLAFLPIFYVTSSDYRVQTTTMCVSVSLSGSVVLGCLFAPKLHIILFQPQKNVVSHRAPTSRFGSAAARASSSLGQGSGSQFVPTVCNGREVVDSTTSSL
Sequence of mGlu2 (Rattus norvegicus, UniProt P31421) (P31421 19-872): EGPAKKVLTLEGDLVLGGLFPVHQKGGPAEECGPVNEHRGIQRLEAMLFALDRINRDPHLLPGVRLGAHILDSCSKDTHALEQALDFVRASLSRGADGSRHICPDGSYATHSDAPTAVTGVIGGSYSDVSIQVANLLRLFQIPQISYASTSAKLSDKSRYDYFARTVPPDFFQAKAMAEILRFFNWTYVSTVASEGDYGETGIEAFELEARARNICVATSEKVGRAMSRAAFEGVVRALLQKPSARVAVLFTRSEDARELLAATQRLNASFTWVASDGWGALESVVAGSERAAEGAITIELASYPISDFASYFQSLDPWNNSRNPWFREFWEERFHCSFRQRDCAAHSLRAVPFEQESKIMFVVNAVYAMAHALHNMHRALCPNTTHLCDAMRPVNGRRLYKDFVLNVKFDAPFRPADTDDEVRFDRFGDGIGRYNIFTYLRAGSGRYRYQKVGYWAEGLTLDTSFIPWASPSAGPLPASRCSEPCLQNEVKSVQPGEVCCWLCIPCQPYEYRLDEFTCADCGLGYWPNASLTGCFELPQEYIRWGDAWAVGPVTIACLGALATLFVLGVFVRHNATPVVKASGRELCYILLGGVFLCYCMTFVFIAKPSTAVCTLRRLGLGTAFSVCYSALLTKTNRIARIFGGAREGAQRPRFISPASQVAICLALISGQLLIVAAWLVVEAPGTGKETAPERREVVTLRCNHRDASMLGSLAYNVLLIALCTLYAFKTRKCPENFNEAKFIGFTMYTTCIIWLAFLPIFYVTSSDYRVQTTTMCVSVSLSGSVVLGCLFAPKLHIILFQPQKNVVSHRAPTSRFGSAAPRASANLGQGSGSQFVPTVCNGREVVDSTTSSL

Row | SMILES | pH stability, percent remaining of the parent molecule ([1]; pH 5.0, 37 °C) [%] | pH stability, percent remaining of the parent molecule ([1]; pH 7.4, 37 °C) [%] | pH stability, percent remaining of the parent molecule ([1]; pH 9.4, 37 °C) [%] | IC50 (human mGlu2) [nM] | logP (LogP, shake flask method) | remaining at 1 h, 2 µM [2] [%] | selectivity for mGlu2 over mGlu3 (human mGlu3) | also measured
1 | [11CH3]Oc1ccc(C2CCN(c3ccn(CC4CC4)c(=O)c3C#N)CC2)cc1 [[^11C]CMDC, 1-(cyclopropylmethyl)-4-(4-[^11C]methoxyphenyl)-piperidin-1-yl-2-oxo-1,2-dihydropyridine-3-carbonitrile] | – | – | – | – | – | – | – | peak brain uptake [4]: ca. 0.6 SUV
2 | [11CH3]Oc1ccc(-c2cc(C(N)=O)nc3cc(CN4C(=O)CCC4=O)ccc23)c(F)c1 [[^11C]QCA, 7-((2,5-dioxopyrrolidin-1-yl)methyl)-4-(2-fluoro-4-[^11C]methoxyphenyl) quinoline-2-carboxamide] | – | – | – | – | – | – | – | peak brain uptake in whole brain (PgP/Bcrp; PgP/Bcrp knockout mice): ca. 0.8 SUV; increase of whole brain uptake in PgP/Bcrp knockout vs wild-type mice (PgP/Bcrp; calculated based on area under curve): 130%; peak brain uptake in whole brain (PgP/Bcrp; wild-type mice): ca. 0.3 SUV; unchanged [11C]QCA in brain homogenates ([5]; 5 min post injection): 78%; unchanged [11C]QCA in plasma ([5]; 5 min post injection): 93%; unchanged [11C]QCA in brain homogenates ([5]; 20 min post injection): 41%; unchanged [11C]QCA in plasma ([5]; 20 min post injection): 88%; unchanged [11C]QCA in brain homogenates ([5]; 60 min post injection): 34%; unchanged [11C]QCA in plasma ([5]; 60 min post injection): 79%; uptake in heart, lungs, liver, pancreas, kidneys and small intestine ([6]; 1 min post injection): > 3 % ID/g; brain uptake, peak value ([6]; at 1 min post injection): 0.42 % ID/g; in vitro specific binding to mGlu2 (mGlu2 [7]): moderate-to-high level of in vitro specific binding
3 | [11CH3]Oc1c(F)ccc(F)c1C1CCN(c2ccn3c(CC4CC4)nnc3c2Cl)CC1 [compound 2] | – | – | – | – | – | – | – | mGlu2 selectivity over the other mGlu receptors (mGlu2 [8]): greater than 350 fold

More lines, main results first:

Row | pH stability, percent remaining of the parent molecule ([1]; pH 5.0, 37 °C) [%] | pH stability, percent remaining of the parent molecule ([1]; pH 7.4, 37 °C) [%] | pH stability, percent remaining of the parent molecule ([1]; pH 9.4, 37 °C) [%] | IC50 (human mGlu2) [nM] | logP (LogP, shake flask method) | remaining at 1 h, 2 µM [2] [%] | SMILES | selectivity for mGlu2 over mGlu3 (human mGlu3) | also measured
4 | 98.5 | 53.6 | 59.0 | 130 ± 10 | 1.75 | 70.1 | NC(=O)c1cc(-c2ccc(OCCF)cc2F)c2ccc(CN3C(=O)CCC3=O)cc2n1 [FEQCA, 7-((2,5-dioxopyrrolidin-1-yl)methyl)-4-(2-fluoro-4-(2-fluoroethoxy)phenyl)quinoline-2-carboxamide] | excellent selectivity for mGlu2 over mGlu3 | –
5 | 91.5 | 72.5 | 76.3 | 1080 ± 1300 | 1.99 | 64.6 | NC(=O)c1cc(-c2ccc(OCCCF)cc2F)c2ccc(CN3C(=O)CCC3=O)cc2n1 [FPQCA, 7-((2,5-dioxopyrrolidin-1-yl)methyl)-4-(2-fluoro-4-(3-fluoropropoxy)phenyl)quinoline-2-carboxamide] | excellent selectivity for mGlu2 over mGlu3 | –
6 | 97.9 | 50.9 | 46.7 | – | 1.27 | 64.4 | COc1ccc(-c2cc(C(N)=O)nc3cc(CN4C(=O)CCC4=O)ccc23)c(F)c1 [QCA, 7-((2,5-dioxopyrrolidin-1-yl)methyl)-4-(2-fluoro-4-methoxyphenyl)quinoline-2-carboxamide] | – | effect of pretreatment on [11C]QCA brain uptake [3]: failed to show significant reduction of brain uptake; effect on glutamate potency or glutamate maximal response (Schild analysis) (human mGlu3; mGlu3, 41 nM-30 µM QCA): no effect; interaction with major CNS targets (major CNS targets): no significant interaction; activity towards other mGlu receptors (other mGlu receptors): inactive
